Measured values reported in ChEMBL document CHEMBL5247578, “Effective synthesis of benzimidazoles-imidazo[1,2-a]pyrazine conjugates: A comparative study of mono-and bis-benzimidazoles for antitumor activity” (Eur J Med Chem, 2019).

Tests used:
Assay type in all cases: functional
OVCAR-4 [1] = assay: Antiproliferative activity against human OVCAR-4 cells assessed as cell growth at 0.0000001 M incubated for 48 hrs by SRB assay relative to control; details: dose 100 nM, read-out: Activity
ACHN [2] = assay: Antiproliferative activity against human ACHN cells assessed as cell growth at 0.00001 M incubated for 48 hrs by SRB assay relative to control; details: read-out: Activity
Outline: (§1)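 NCI-60 five-dose screen over 10^-4–10^-8 M (10-fold dilutions). Cells grown in RPMI 1640 with 5% FBS and 2 mM L-glutamine, seeded at 5,000–40,000 cells/well and preincubated 24 h. Drug from DMSO stock, 48 h at 37 °C, 5% CO2. Adherent cells TCA-fixed and stained with 0.4% SRB; A515 read. Percent growth = (Ti−Tz)/(C−Tz)×100, or (Ti−Tz)/Tz×100 when Ti<Tz.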

NCI-H23 [3] = assay: Antiproliferative activity against human NCI-H23 cells assessed as cell growth at 0.00001 M incubated for 48 hrs by SRB assay relative to control; details: read-out: Activity
SR = assay: Antiproliferative activity against human SR cells assessed as cell growth at 0.0001 M incubated for 48 hrs by SRB assay relative to control; details: read-out: Activity
SF-295 = assay: Antiproliferative activity against human SF-295 cells assessed as cell growth at 0.00001 M incubated for 48 hrs by SRB assay relative to control; details: read-out: Activity
SNB-75 = assay: Antiproliferative activity against human SNB-75 cells assessed as cell growth at 0.00001 M incubated for 48 hrs by SRB assay relative to control; details: read-out: Activity
ACHN [4] = assay: Antiproliferative activity against human ACHN cells assessed as cell growth at 0.0000001 M incubated for 48 hrs by SRB assay relative to control; details: dose 100 nM, read-out: Activity; outline: as §1
NCI-H322M = assay: Antiproliferative activity against human NCI-H322M cells assessed as cell growth at 0.000001 M incubated for 48 hrs by SRB assay relative to control; details: read-out: Activity
HL-60 = assay: Growth inhibition against human HL-60 cells incubated for 48 hrs by sulforhodamine B assay
NCI-H460 = assay: Antiproliferative activity against human NCI-H460 cells assessed as cell growth at 0.00000001 M incubated for 48 hrs by SRB assay relative to control; details: dose 10 nM, read-out: Activity
CAKI-1 = assay: Growth inhibition against human CAKI-1 cells assessed as total growth inhibitory concentration incubated for 48 hrs by sulforhodamine B assay
HOP-92 = assay: Growth inhibition against human HOP-92 cells assessed as total growth inhibitory concentration incubated for 48 hrs by sulforhodamine B assay
KM12 [5] = assay: Growth inhibition against human KM12 cells assessed as total growth inhibitory concentration incubated for 48 hrs by sulforhodamine B assay
MDA-MB-231 = assay: Growth inhibition against human MDA-MB-231 cells incubated for 48 hrs by sulforhodamine B assay
MDA-MB-435 = assay: Antiproliferative activity against human MDA-MB-435 cells assessed as cell growth at 0.0001 M incubated for 48 hrs by SRB assay relative to control; details: read-out: Activity
SK-MEL-28 [6] = assay: Antiproliferative activity against human SK-MEL-28 cells assessed as cell growth at 0.00000001 M incubated for 48 hrs by SRB assay relative to control; details: dose 10 nM, read-out: Activity
KM12 [7] = assay: Antiproliferative activity against human KM12 cells assessed as cell growth at 0.00000001 M incubated for 48 hrs by SRB assay relative to control; details: dose 10 nM, read-out: Activity
SK-OV-3 [8] = assay: Antiproliferative activity against human SK-OV-3 cells assessed as cell growth inhibition by measuring lethal concentration incubated for 48 hrs by sulforhodamine B assay; details: read-out: LC50 (the source's name)
A498 = assay: Antiproliferative activity against human A498 cells assessed as cell growth inhibition by measuring lethal concentration incubated for 48 hrs by sulforhodamine B assay; details: read-out: LC50 (the source's name)
SK-MEL-28 [9] = assay: Antiproliferative activity against human SK-MEL-28 cells assessed as cell growth at 0.00001 M incubated for 48 hrs by SRB assay relative to control; details: read-out: Activity
PC-3 = assay: Antiproliferative activity against human PC-3 cells assessed as cell growth at 0.0001 M incubated for 48 hrs by SRB assay relative to control; details: read-out: Activity
SK-MEL-2 = assay: Antiproliferative activity against human SK-MEL-2 cells assessed as cell growth at 0.00001 M incubated for 48 hrs by SRB assay relative to control; details: read-out: Activity
SK-OV-3 [10] = assay: Antiproliferative activity against human SK-OV-3 cells assessed as cell growth at 0.000001 M incubated for 48 hrs by SRB assay relative to control; details: read-out: Activity
CCRF-CEM = assay: Antiproliferative activity against human CCRF-CEM cells assessed as cell growth inhibition by measuring lethal concentration incubated for 48 hrs by sulforhodamine B assay; details: read-out: LC50 (the source's name)
SK-MEL-5 = assay: Antiproliferative activity against human SK-MEL-5 cells assessed as cell growth at 0.000001 M incubated for 48 hrs by SRB assay relative to control; details: read-out: Activity
SW-620 = assay: Antiproliferative activity against human SW620 cells assessed as cell growth at 0.0000001 M incubated for 48 hrs by SRB assay relative to control; details: dose 100 nM, read-out: Activity
SK-OV-3 [11] = assay: Antiproliferative activity against human SK-OV-3 cells assessed as cell growth at 0.0001 M incubated for 48 hrs by SRB assay relative to control; details: read-out: Activity
KM12 [12] = assay: Antiproliferative activity against human KM12 cells assessed as cell growth inhibition by measuring lethal concentration incubated for 48 hrs by sulforhodamine B assay; details: read-out: LC50 (the source's name)
SNB-19 = assay: Antiproliferative activity against human SNB-19 cells assessed as cell growth at 0.00001 M incubated for 48 hrs by SRB assay relative to control; details: read-out: Activity
Hs-578T = assay: Antiproliferative activity against human Hs-578T cells assessed as cell growth inhibition by measuring lethal concentration incubated for 48 hrs by sulforhodamine B assay; details: read-out: LC50 (the source's name)
NCI-H23 [13] = assay: Antiproliferative activity against human NCI-H23 cells assessed as cell growth at 0.0000001 M incubated for 48 hrs by SRB assay relative to control; details: dose 100 nM, read-out: Activity
OVCAR-4 [14] = assay: Growth inhibition against human OVCAR-4 cells assessed as total growth inhibitory concentration incubated for 48 hrs by sulforhodamine B assay
MCF7 = assay: Antiproliferative activity against human MCF7 cells assessed as cell growth at 0.00001 M incubated for 48 hrs by SRB assay relative to control; details: read-out: Activity
OVCAR-5 = assay: Antiproliferative activity against human OVCAR-5 cells assessed as cell growth inhibition by measuring lethal concentration incubated for 48 hrs by sulforhodamine B assay; details: read-out: LC50 (the source's name)
SK-OV-3 [15] = assay: Growth inhibition against human SK-OV-3 cells incubated for 48 hrs by sulforhodamine B assay
SK-OV-3 [16] = assay: Antiproliferative activity against human SK-OV-3 cells assessed as cell growth at 0.0000001 M incubated for 48 hrs by SRB assay relative to control; details: dose 100 nM, read-out: Activity
COLO 205 = assay: Growth inhibition against human COLO 205 cells assessed as total growth inhibitory concentration incubated for 48 hrs by sulforhodamine B assay
OVCAR-8 = assay: Growth inhibition against human OVCAR-8 cells assessed as total growth inhibitory concentration incubated for 48 hrs by sulforhodamine B assay

## COc1ccc(-c2cn3ccnc3c(-c3ccc4ncn(C5CCCCC5)c4c3)n2)cc1
OVCAR-4 [1]
  growth at 0.1 µM: 96%
ACHN [2]
  growth at 10 µM: 13%
NCI-H23 [3]
  growth at 10 µM: 13%
SR
  growth at 100 µM: 16%
SF-295
  growth at 10 µM: -29%
SNB-75
  growth at 10 µM: 3%
ACHN [4]
  growth at 0.1 µM: 100%
NCI-H322M
  growth at 1 µM: 87%
HL-60
  GI50: 1.06 µM
NCI-H460
  growth at 0.01 µM: 104%
CAKI-1
  TGI: > 100 µM
HOP-92
  TGI: > 100 µM
KM12 [5]
  TGI: > 100 µM
MDA-MB-231
  GI50: 2.83 µM
MDA-MB-435
  growth at 100 µM: 11%
SK-MEL-28 [6]
  growth at 0.01 µM: 94%
KM12 [7]
  growth at 0.01 µM: 100%
SK-OV-3 [8]
  CC50: > 100 µM
A498
  CC50: > 100 µM
SK-MEL-28 [9]
  growth at 10 µM: 33%
PC-3
  growth at 100 µM: 24%
SK-MEL-2
  growth at 10 µM: 21%
SK-OV-3 [10]
  growth at 1 µM: 34%
CCRF-CEM
  CC50: > 100 µM
SK-MEL-5
  growth at 1 µM: 41%
SW-620
  growth at 0.1 µM: 99%
SK-OV-3 [11]
  growth at 100 µM: -2%
KM12 [12]
  CC50: > 100 µM
SNB-19
  growth at 10 µM: 22%
Hs-578T
  CC50: > 100 µM
NCI-H23 [13]
  growth at 0.1 µM: 95%
OVCAR-4 [14]
  TGI: > 100 µM
MCF7
  growth at 10 µM: 16%
OVCAR-5
  CC50: > 100 µM
SK-OV-3 [15]
  GI50: 0.508 µM
SK-OV-3 [16]
  growth at 0.1 µM: 88%
COLO 205
  TGI: 14.4 µM
OVCAR-8
  TGI: > 100 µM

## c1ccc(Cn2cnc3ccc(-c4nc(-c5ccc6c(c5)ncn6C5CCCCC5)cn5ccnc45)cc32)cc1
OVCAR-4 [1]
  growth at 0.1 µM: 98%
ACHN [2]
  growth at 10 µM: 11%
NCI-H23 [3]
  growth at 10 µM: -46%
SR
  growth at 100 µM: 6%
SF-295
  growth at 10 µM: -82%
SNB-75
  growth at 10 µM: -70%
ACHN [4]
  growth at 0.1 µM: 97%
NCI-H322M
  growth at 1 µM: 89%
HL-60
  GI50: 2.88 µM
NCI-H460
  growth at 0.01 µM: 103%
CAKI-1
  TGI: > 100 µM
HOP-92
  TGI: 2.62 µM
KM12 [5]
  TGI: 4.93 µM
MDA-MB-231
  GI50: 1.68 µM
MDA-MB-435
  growth at 100 µM: 2%
SK-MEL-28 [6]
  growth at 0.01 µM: 94%
KM12 [7]
  growth at 0.01 µM: 100%
SK-OV-3 [8]
  CC50: > 100 µM
A498
  CC50: 6.85 µM
SK-MEL-28 [9]
  growth at 10 µM: -9%
PC-3
  growth at 100 µM: -3%
SK-MEL-2
  growth at 10 µM: -41%
SK-OV-3 [10]
  growth at 1 µM: 100%
CCRF-CEM
  CC50: > 100 µM
SK-MEL-5
  growth at 1 µM: 80%
SW-620
  growth at 0.1 µM: 105%
SK-OV-3 [11]
  growth at 100 µM: 6%
KM12 [12]
  CC50: > 100 µM
SNB-19
  growth at 10 µM: 28%
Hs-578T
  CC50: > 100 µM
NCI-H23 [13]
  growth at 0.1 µM: 93%
OVCAR-4 [14]
  TGI: > 100 µM
MCF7
  growth at 10 µM: 2%
OVCAR-5
  CC50: > 100 µM
SK-OV-3 [15]
  GI50: 2.53 µM
SK-OV-3 [16]
  growth at 0.1 µM: 95%
COLO 205
  TGI: 3.99 µM
OVCAR-8
  TGI: 6.54 µM
